Experimental data reported in ChEMBL document CHEMBL4396890, “Synthesis, Biological Evaluation, Structure-Activity Relationship, and Mechanism of Action Studies of Quinoline-Metronidazole Derivatives Against Experimental Visceral Leishmaniasis” (J Med Chem, 2019).

Key:
[1] = test system: Leishmania donovani; test: Induction of apoptosis in Leishmania donovani MHOM/IN/80/Dd8 promastigotes assessed as late apoptotic cells at 50 uM measured after 24 hrs by Annexin V-FITC/propidium iodide staining based assay (reference value: 0.02%); format: functional
[2] = test system: Leishmania donovani; test: Induction of reactive oxygen species generation in Leishmania donovani MHOM/IN/80/Dd8 promastigotes at 50 uM measured after 24 hrs by H2DCFDA probe-based flow cytometry (reference value: 7%); format: functional
[3] = test system: Leishmania donovani; test: Antileishmanial activity against Leishmania donovani MHOM/IN/80/Dd8 promastigotes infected in BALB/c mouse assessed as reduction in parasite load in spleen at 100 mg/kg, ip administered once daily for 5 days measured 7 days post dose by giemsa staining-based assay relative to control; format: functional; parameters: scale not given: the % may be the effect or the level left
Outline: (§1)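 Hamster-passaged strain was transformed to promastigotes. Stationary-phase cells (2 × 10^7 in 0.2 mL PBS) were injected into the tail vein of BALB/c mice. From day 15 post-infection, mice received compound ip in 8% DMSO in PBS for 5 consecutive days, 5 mice per group. Mice were killed day 7 post-treatment. Liver and spleen burden was read from Giemsa-stained stamp smears as LDU.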

[4] = Clearance in BALB/c mouse at 50 mg/kg, po administered via gavage by LC-MS/MS analysis; format: ADME, organism-based; settings: in vivo
[5] = Apparent volume of distribution in BALB/c mouse at 50 mg/kg, po administered via gavage by LC-MS/MS analysis; format: ADME, organism-based; settings: in vivo
[6] = test system: Leishmania donovani; test: Antileishmanial activity against Leishmania donovani MHOM/IN/80/Dd8 promastigotes infected in BALB/c mouse assessed as reduction in parasite load in spleen at 25 mg/kg, ip administered once daily for 5 days measured 7 days post dose by giemsa staining-based assay relative to control; format: functional; parameters: scale not given: the % may be the effect or the level left; outline: as §1
[7] = test system: Leishmania donovani; test: Induction of apoptosis in Leishmania donovani MHOM/IN/80/Dd8 promastigotes assessed as late apoptotic cells at 50 uM measured after 48 hrs by Annexin V-FITC/propidium iodide staining based assay (reference value: 0.02%); format: functional
[8] = test system: Leishmania donovani; test: Antileishmanial activity against Leishmania donovani MHOM/IN/80/Dd8 promastigotes infected in BALB/c mouse assessed as reduction in parasite load in liver at 100 mg/kg, ip administered once daily for 5 days measured 7 days post dose by giemsa staining-based assay relative to control; format: functional; parameters: scale not given: the % may be the effect or the level left; outline: as §1
[9] = test system: Leishmania donovani; test: Induction of mitochondrial potential loss in Leishmania donovani MHOM/IN/80/Dd8 promastigotes assessed as shift in red to green fluorescence at 50 uM after 12 hrs by JC1 dye-based flow cytometry (reference value: 7.37%); format: functional
Outline: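 Exponential-phase promastigotes were incubated with 50 μM compound for 6−48 h, or 0.1% DMSO vehicle. CCCP (50 μM) served as positive control. After JC-1 staining, the red-to-green fluorescence shift was measured by flow cytometry.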

[10] = test system: Leishmania donovani; test: Induction of nitric oxide generation in Leishmania donovani MHOM/IN/80/Dd8 promastigotes assessed as increase in fluorescence at 50 uM measured after 6 hrs by DAF-2DA dye-based flow cytometry relative to control; format: functional
Outline: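 Log-phase promastigotes exposed to 50 μM for 6–18 h, vehicle control 0.1% DMSO, then labelled with 40 μM DAF-2DA. Fluorescence (GMFC) read by flow cytometry and expressed as fold change over vehicle. At least 3 independent experiments in duplicate.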

Compound `Cc1cc(-c2ccc(OCCn3c([N+](=O)[O-])cnc3C)cc2)nc2ccccc12` has an Activity [1] of 10.04%, an Activity [2] of 41.41% and an Activity [3] of 81.7%. The CL/F [4] was 45.8 mL/min/kg, the “Vd(app)” value [5] was 15.98 L/kg and the Activity [6] was >62%. For the same compound, the Activity [7] was 0.41%, the Activity [8] was 82.5% and the Activity [9] was 33.15%. The “fold change (FC)” value [10] was 1.75.
